# Results collected from several papers.
# Protocols differ between the studies behind these lines.
# Target: MAP kinase-activated protein kinase 3 (MAPKAPK3, Homo sapiens, UniProt Q16644)
Compound,effect on,mode,technique,concentration,endpoint,value
CC/C(=N\NC(=O)NCc1cccc(O)c1)c1ccc(O)c(C)c1O,enzyme activity,inhibitor,,0.1 µM,inhibition,-6%
FC(F)c1nc2ccccc2n1-c1nc(N2CCOCC2)nc(N2CCOCC2)n1,enzyme activity,inhibitor,,10 µM,remaining activity,97%
Cc1cnc(NC2CCOCC2)nc1-n1cnc(C(=O)NC(CN)c2cc(F)cc(Cl)c2)c1 (stereo not shown),enzyme activity,inhibitor,radiometric,1 µM,remaining activity,110%
CC(C)(C)c1nc2c(s1)c1nc(N)ncc1c1ccc(NS(=O)(=O)c3c(F)cccc3F)c(F)c12,enzyme activity,inhibitor,radiometric,1 µM,remaining activity,93%
CCCS(=O)(=O)Nc1ccc(F)c(C(=O)c2c[nH]c3ncc(-c4ccc(Cl)cc4)cc23)c1F,enzyme activity,inhibitor,,1 µM,inhibition,< 10%
CCN(CC)CCNC(=O)c1c(C)[nH]c(/C=C2\C(=O)Nc3ccc(F)cc32)c1C,enzyme activity,inhibitor,,10 µM,inhibition,6%
N#CCCc1ccc2c(c1)-c1[nH]c3ccc([N+](=O)[O-])cc3c1CC(=O)N2,cell-free assay,,,0.5 µM,remaining signal,96.8%
Cc1cc(NC(=O)c2cccc3cc(-c4cccc5[nH]nc(N)c45)ccc23)ccc1F,enzyme activity,inhibitor,,0.1 µM,activity vs control,96%
FC(F)(F)Oc1cccc(-c2cnc3ccc(-c4ccncc4)nn23)c1,enzyme activity,inhibitor,radiometric,5 µM,activity vs control,97%
CNc1cccc2cc(C(=O)Nc3ccc(C(=O)O)cc3)c(=O)[nH]c12,enzyme activity,inhibitor,,10 µM,inhibition,-3.2%
Oc1cccc(-c2nc(N3CCOCC3)c3oc4ncccc4c3n2)c1,enzyme activity,inhibitor,,10 µM,remaining activity,100%
CCOc1cc(-c2nncn2C)ccc1Nc1ncc2cc(C)nc(NCC(C)(C)C)c2n1,enzyme activity,inhibitor,FRET,1 µM,inhibition,< 15%
O=C1NC(=O)c2cc(Nc3ccc(F)cc3)c(Nc3ccc(F)cc3)cc21,cell-free assay,,,0.5 µM,remaining signal,95.9%
CNC(=O)c1cc(Oc2ccc(NC(=O)Nc3ccc(Cl)c(C(F)(F)F)c3)cc2)ccn1,enzyme activity,inhibitor,,0.3 µM,inhibition,-3%
COc1cc2ncnc(Nc3ccc(Oc4ccccc4)c(C)c3C)c2cc1OC,enzyme activity,inhibitor,,1 µM,inhibition,-14%
COc1cc(Nc2cnc(C#N)c(O[C@H](C)CN(C)C)n2)ncc1-c1cnn(C)c1,enzyme activity,inhibitor,radiometric,10 µM,remaining activity,80%
COc1cccc2c(NCc3ccccc3)nc(-n3c(N)nc4ccccc43)nc12,target engagement in cells,inhibitor,chemoproteomics,20 mM,inhibition,-7.4%
Cc1ccc(Nc2nccc(N(C)c3ccc4c(C)n(C)nc4c3)n2)cc1S(N)(=O)=O,enzyme activity,inhibitor,,0.3 µM,inhibition,-8%
O=C(Nc1cnn(-c2csc(C(=O)NC3COC3)c2)c1)Nc1ccccc1Cl,enzyme activity,inhibitor,,5 µM,remaining activity,83.5%
